Screening data as filed in PubChem.
Rows were chosen to be rich in hits. Some 2% of all compounds tested hit in one or more screens of this group.
core dimer inh: inhibitors of HCV core protein dimerization, primary screen, biochemical, TR-FRET, high-throughput | TR-FRET GST/Flag-core106 dimerization, 1536-well | inhibition, % at 5 µM | 300,000 compounds, 0.33% hits;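 active = inhibition above the mean of all tested compounds plus 3 SD, set per screening campaign, cut at about 45% in these data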
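Test system: GST/Flag-tagged HCV core106 proteins; Medium: KF-containing HEPES buffer, pH 7.45, DTT, CHAPS, BSA; Times: compound-protein-antibody incubation 4 h at 22.5 °C; Detection: TR-FRET 671 and 617 nm emission; Benchmarks: wells lacking GST-core106 and wells with excess unlabelled core106.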
PABP polyA inh: PABP poly(A) RNA binding inhibitors, primary screen, biochemical, fluorescence polarization, uHTS; Polyadenylate-binding protein 1 (Homo sapiens), P11940; 290,000 compounds, 1% hits; AID 2014, 2009; inhibition, % at 35 µM;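 also: calls also rest on retests at 20 µM and on dose response follow-up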
DNA FID counter: compounds displacing fluorescent DNA intercalator, primary screen, artefact control for HCV NS3 helicase inhibitor project, biochemical, FID fluorescence; DNA fluorescent intercalator displacement; inhibition, % at 7.9 µM; 290,000 compounds, 0.17% hits; AID 1845, 2009; in the data active = inhibition above about 37%;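 also: higher means more ethidium bromide displaced from hairpin DNA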
MLLE-PAM2 inh: inhibitors of PABP1 MLLE–PAM2 peptide binding, primary screen, biochemical, fluorescence polarization, FITC-PAM2, GST-MLLE; Polyadenylate-binding protein 1 (Homo sapiens), P11940; inhibition, % at 20 µM; 360,000 compounds, 0.36% hits; in the data active = inhibition above about 35%, passing the limit was not always enough
eIF4H FP inh: human eIF4H binding inhibitors, primary screen, translation initiation inhibitor project, biochemical, uHTS, fluorescence polarization | inhibition, % at 35 µM | Eukaryotic translation initiation factor 4H (Homo sapiens), Q15056 | 290,000 compounds, 0.94% hits | eIF4H fluorescence polarization binding assay;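 also: calls also rest on retests at 20 µM and on dose response follow-up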
NS3 helicase inh: inhibitors of HCV NS3 helicase, primary screen, biochemical, Cy5 molecular beacon fluorescence; Hepatitis C virus NS3 helicase; NS3 helicase DNA unwinding; inhibition, % at 10.9 µM; 290,000 compounds, 0.56% hits; AID 1800, 2009;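 active = inhibition above the mean of all tested compounds plus 3 SD, set per campaign, cut at about 35% in these data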
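Assay system: hepatitis C virus NS3 helicase domain fragment enzyme. Also added: annealed dual-labelled DNA beacon duplex, ATP-started. Timing: 1 h reaction at 25 °C, ATP-initiated. Technique: Cy5 fluorescence at 0 and 60 min, beacon hairpin quenching. Evaluation: % inhibition of unwinding. Replication: one well per compound.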
Of the large screens only hits and unclear results are named; the others gave an inactive call. Unless noted, no rule for the calls is given here.

COc1cccc(NC(=O)c2ccc(-c3ccc([N+](=O)[O-])cc3)o2)c1	PABP polyA inh 36
COc1cccc(CN(C)C(=O)c2ccc3nccnc3c2)c1	PABP polyA inh 89.6, eIF4H FP inh 87.8
O=C(/C=C/c1ccco1)NC1=NCCS1	PABP polyA inh active, eIF4H FP inh inconclusive
COc1cc(C(=S)N2CCC(C)CC2)ccc1O	MLLE-PAM2 inh 40.0
O=C(Nc1nnc(SCc2ccc(F)cc2)s1)C1Cc2ccccc2CN1C(=O)c1ccco1 (stereo unspecified)	none
COc1ccc(Cc2nnc(SC(C)C(=O)Nc3ccc(C(N)=O)cc3)o2)cc1 (stereo unspecified)	none (no result: PABP polyA inh, DNA FID counter, eIF4H FP inh, NS3 helicase inh)
Cc1cc(NS(=O)(=O)c2ccc(NC(=O)c3cc4c(=O)n5ccccc5nc4s3)cc2)nc(C)n1	PABP polyA inh active (no result: core dimer inh)
CCSC1=N/C(=C\c2ccc(C(=O)O)cc2)C(=O)S1	none
C[C@@H](CSc1ccccc1)CN1CC[C@H](NC(=O)OCc2ccccc2)CCC1=O	none
O=C1/C(=C\c2ccco2)SC(=S)N1c1ccccc1	NS3 helicase inh 37
Cc1ccc(N/C=C2/Sc3ccccc3NC2=O)cc1	PABP polyA inh active, eIF4H FP inh inconclusive
COc1cc([C@@H]2[C@H]3CNCC=C3C(C#N)=C(N)C2(C#N)C#N)ccc1OC(C)C	PABP polyA inh 90.7, eIF4H FP inh 73.3
CCN(CC)CCNC(=O)C(=O)Nc1cc2c3c(c1)CCC(=O)N3CCC2	none
CC(C)(C(=O)N1CCC1(C)C(=O)NS(=O)(=O)c1cccc(Cl)c1)c1ccccc1 (stereo unspecified)	none (no result: core dimer inh, PABP polyA inh, DNA FID counter, eIF4H FP inh, NS3 helicase inh)
Cc1ccc(C(=O)CSc2nc3ccccc3c(=O)[nH]2)cc1	none
COc1ccc(C(=O)/C=C/c2ccc(N3CCCCC3)c([N+](=O)[O-])c2)cc1	PABP polyA inh 81.1, eIF4H FP inh active
COc1cccc(CN2CC(C(=O)NCCCCc3ccccn3)CCC2=O)c1 (stereo unspecified)	none (no result: core dimer inh)
COc1ccc(N2CCN(C(=O)C(Cc3ccccc3)NC(=O)c3ccccc3)CC2)cc1 (stereo unspecified)	none (no result: core dimer inh, PABP polyA inh, DNA FID counter, eIF4H FP inh, NS3 helicase inh)
COc1cc(CCC(=O)Nc2ccc(Br)c(C(F)(F)F)c2)cc(OC)c1OC	PABP polyA inh 100, eIF4H FP inh active
Cc1ccc(-c2nn(-c3ccccc3)cc2/C=N/NC(=O)c2ccc(Br)o2)cc1	core dimer inh 49
C=CCOC(=O)C(C#N)c1nc2ccccc2nc1N1CCN(Cc2ccccc2)CC1 (stereo unspecified)	PABP polyA inh 73.0, eIF4H FP inh 57.3
CN(C)CCCNc1cc(O)c2ncccc2c1	MLLE-PAM2 inh 41 (no result: core dimer inh, PABP polyA inh, DNA FID counter, eIF4H FP inh, NS3 helicase inh)
CCCCc1c(C)nc(N2CCCC2)[nH]c1=O	eIF4H FP inh 65
COC(=O)c1cc(CNC(=O)c2ccc(N3CCCC3)c([N+](=O)[O-])c2)ccc1OC	PABP polyA inh 54.2
OCC1(CCOc2ccccc2)CCN(Cc2ccccc2C(F)(F)F)CC1	none
O=C(CS(=O)(=O)c1ccc(Cl)cc1)N1CCN(c2ccccc2)CC1	none (no result: core dimer inh, PABP polyA inh, DNA FID counter, eIF4H FP inh, NS3 helicase inh)
Cc1ccc(-c2nc3ccccc3s2)cc1NC(=S)NC(=O)/C=C/c1ccco1	core dimer inh 51.7
CCCN(CC(=O)Nc1ccccc1C)C(=O)COC(=O)CSc1ccc([N+](=O)[O-])cc1	MLLE-PAM2 inh 40.4 (no result: PABP polyA inh, DNA FID counter, eIF4H FP inh, NS3 helicase inh)
C/C(=N\NC(=O)c1cccc(F)c1)c1ccc(NC(=O)Cc2ccccc2)cc1	none (no result: core dimer inh)
COCCN1CN(S(=O)(=O)c2ccc(Cl)cc2)c2nc3ccccc3nc21	none
C=CCNc1nc(Nc2ccc(OC)c(OC)c2)c2sc(-c3ccccc3)cc2n1	none (no result: core dimer inh, PABP polyA inh, DNA FID counter, eIF4H FP inh, NS3 helicase inh)
O=C(O)c1cc(O)c2c(c1)[C@@H]([C@H]1c3cc(C(=O)O)cc(O)c3C(=O)c3c(O[C@@H]4O[C@H](CO)[C@@H](O)[C@H](O)[C@H]4O)cccc31)c1cccc(OC3O[C@H](CO)[C@@H](O)[C@H](O)[C@H]3O)c1C2=O (stereo partly specified)	none (no result: PABP polyA inh, DNA FID counter, eIF4H FP inh, NS3 helicase inh)
O=C(NCc1ccc(F)cc1)c1c2c(nc3ccccc13)CCN(Cc1ccccc1)C2	PABP polyA inh 56, eIF4H FP inh active
C=CCn1c(SCC(=O)NC(=O)NCc2ccco2)nc2sc(CC)cc2c1=O	PABP polyA inh 28, eIF4H FP inh 84
C[n+]1ccccc1/C=C/c1ccc([N+](=O)[O-])cc1	none
Nc1ccc(/C=C/C(=O)c2cccs2)cc1	eIF4H FP inh 65
Cc1ccc(S(=O)(=O)N2CCN(C(=O)CCC(=O)Nc3ccc(Br)c(C)c3)CC2)cc1	none (no result: core dimer inh, PABP polyA inh, DNA FID counter, eIF4H FP inh, NS3 helicase inh)
CCOC(=O)C1CCN(C(=O)COC(=O)CSc2ccc([N+](=O)[O-])cc2)CC1	MLLE-PAM2 inh 42.0 (no result: PABP polyA inh, DNA FID counter, eIF4H FP inh, NS3 helicase inh)
Cc1ccc(NC(=O)CN2C(=O)S/C(=C/c3ccc(-c4cccc(C(=O)O)c4)o3)C2=O)cc1	PABP polyA inh 34.8 (no result: core dimer inh)
CCCN(CC(=O)Nc1ccccc1C)C(=O)COc1c(C)cccc1C	none (no result: core dimer inh, PABP polyA inh, DNA FID counter, eIF4H FP inh, NS3 helicase inh)
c1ccc(CN2CCN(C3=Nc4cccc5cccc3c45)CC2)cc1	eIF4H FP inh 94 (no result: core dimer inh)
CCN1CCCC(OC(=O)c2cc(-c3ccc(C)cc3)nc3ccccc23)C1 (stereo unspecified)	DNA FID counter 38.5
CCOC(=O)c1c(NC(=O)C2C3CCC(O3)C2C(=O)O)sc2c1CCC(CC)C2 (stereo unspecified)	none
O=C(CNC(=O)CNC(=O)c1ccc(Cl)cc1Cl)NCc1cccc(Cl)c1	none
Cc1ccccc1CN(C)C(=O)CNC(=O)c1ccc2ccccc2c1	none
COCc1cc(=O)[nH]c(SCCS(=O)(=O)c2ccc(C)cc2)n1	none
CC(=O)NC(Cc1c[nH]c2ccccc12)C(=O)NCc1ccco1 (stereo unspecified)	none
O=C1OCC2OC(O)C(O)C(O)C2OC(=O)c2cc(O)c(O)c(O)c2-c2c(O)c(O)c3oc(=O)c4c(c(O)c(O)c5oc(=O)c2c3c54)-c2c1cc(O)c(O)c2O (stereo unspecified)	PABP polyA inh 105.5, eIF4H FP inh 82.6 (no result: core dimer inh, DNA FID counter, MLLE-PAM2 inh, NS3 helicase inh)
COc1cc(SC)ccc1C(=O)Nc1ccc2ncccc2c1	none
NC(=S)NN=C1c2cc(S(=O)(=O)N3CCOCC3)ccc2-c2ccc(S(=O)(=O)N3CCOCC3)cc21	MLLE-PAM2 inh 40
Cc1cc(O)c(C=Nc2ccc(Cl)cn2)c(=O)o1	PABP polyA inh 57.3, eIF4H FP inh 59.1
COc1cc(-c2cc(=O)c3ccc(O)cc3o2)cc(OC)c1OC	MLLE-PAM2 inh 45 (no result: core dimer inh, PABP polyA inh, DNA FID counter, eIF4H FP inh, NS3 helicase inh)
CN(/N=C/c1ccc(-c2ccc([N+](=O)[O-])cc2)o1)c1ccccc1	core dimer inh 55
CCn1c(NN)nc2sc3c(c2c1=O)CCC3	core dimer inh 55, PABP polyA inh 30, eIF4H FP inh 52
